Source: ChEMBL document CHEMBL1122233, “Antihypertensive 9-substituted 1-oxa-4,9-diazaspiro[5.5]undecan-3-ones” (J Med Chem, 1983)

What was measured:
Rattus norvegicus [1] = assay: (§1) Percentage fall in systolic blood pressure after 2 hours at 50 mg/kg given perorally; assay type: functional, Artery; details: route oral
Method in brief: (§2)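 Male Okamoto-Aoki SHR, four per group, with a concurrent vehicle control group. Oral dosing in water (0.1 mL/10 g) on two consecutive mornings. After the day-2 dose, rats were restrained in a 30 °C chamber. Tail-cuff systolic pressure was taken at 1-4 h from four traces per rat. Result is % decrease versus control mean, by 1-tailed t test, p ≤ 0.05.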

Rattus norvegicus [2] = assay: Percentage fall in systolic blood pressure after 2 hours at 6.25 mg/kg given perorally; assay type: functional, Artery; details: route oral; method in brief: as §2
[3] = target: T1, Adrenergic receptor alpha-2 (Rattus norvegicus, UniProt P22086+P19328+P22909); assay: Affinity for alpha-2 adrenergic receptor of rat cerebral cortex was determined by ligand binding using [3H]yohimbine.; assay type: tissue-based
T1 sequence (P22086 whole entry): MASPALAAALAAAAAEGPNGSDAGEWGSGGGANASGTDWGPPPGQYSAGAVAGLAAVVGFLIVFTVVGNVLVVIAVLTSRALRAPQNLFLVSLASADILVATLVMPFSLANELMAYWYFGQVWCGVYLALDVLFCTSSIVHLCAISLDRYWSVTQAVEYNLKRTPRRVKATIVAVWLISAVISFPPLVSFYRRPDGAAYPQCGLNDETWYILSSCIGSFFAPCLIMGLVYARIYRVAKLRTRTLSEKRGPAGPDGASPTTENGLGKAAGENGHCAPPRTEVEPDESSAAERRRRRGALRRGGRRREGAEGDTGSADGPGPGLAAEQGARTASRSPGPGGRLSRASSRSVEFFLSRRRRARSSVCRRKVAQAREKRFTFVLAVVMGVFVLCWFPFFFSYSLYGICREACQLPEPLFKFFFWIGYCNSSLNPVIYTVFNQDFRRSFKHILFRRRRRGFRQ
T1 sequence (P19328 whole entry): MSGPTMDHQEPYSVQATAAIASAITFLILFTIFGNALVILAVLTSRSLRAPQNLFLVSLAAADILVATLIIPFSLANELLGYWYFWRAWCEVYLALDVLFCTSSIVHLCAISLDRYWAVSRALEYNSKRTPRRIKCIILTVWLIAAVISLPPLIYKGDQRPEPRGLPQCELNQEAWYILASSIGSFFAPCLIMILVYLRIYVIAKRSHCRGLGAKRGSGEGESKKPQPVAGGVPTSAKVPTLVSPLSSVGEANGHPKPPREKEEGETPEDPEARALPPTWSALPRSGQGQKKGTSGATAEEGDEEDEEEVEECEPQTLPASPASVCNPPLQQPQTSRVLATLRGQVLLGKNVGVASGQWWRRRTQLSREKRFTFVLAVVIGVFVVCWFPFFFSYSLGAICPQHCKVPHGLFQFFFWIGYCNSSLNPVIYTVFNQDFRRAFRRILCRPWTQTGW
T1 sequence (P22909 whole entry): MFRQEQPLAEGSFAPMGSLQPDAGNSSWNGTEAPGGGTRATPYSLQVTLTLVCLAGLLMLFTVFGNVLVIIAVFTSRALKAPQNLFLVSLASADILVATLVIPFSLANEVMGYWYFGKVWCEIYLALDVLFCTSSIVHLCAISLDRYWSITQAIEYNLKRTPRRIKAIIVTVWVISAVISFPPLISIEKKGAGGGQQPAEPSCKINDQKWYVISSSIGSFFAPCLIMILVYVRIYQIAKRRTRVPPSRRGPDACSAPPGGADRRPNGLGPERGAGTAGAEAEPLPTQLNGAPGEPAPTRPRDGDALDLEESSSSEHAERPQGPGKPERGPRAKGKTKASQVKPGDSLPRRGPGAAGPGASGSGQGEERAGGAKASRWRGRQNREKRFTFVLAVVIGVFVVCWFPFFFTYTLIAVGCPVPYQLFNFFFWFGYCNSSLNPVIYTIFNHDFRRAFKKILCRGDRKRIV
Method in brief: (§3)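 Washed rat cerebral cortex membranes (homogenised in 50 mM Tris-HCl pH 7.8, pelleted at 48000g, washed 3 times) at 2.5 mg/mL protein. […] Ice-cold buffer stop, then filtration. Nonspecific binding defined with 200 μmol norepinephrine. KI from IC50 by Cheng-Prusoff, given as negative log.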

Rattus norvegicus [4] = assay: Percentage fall in systolic blood pressure after 2 hours at 12.5 mg/kg given perorally; assay type: functional, Artery; details: route oral; method in brief: as §2
Rattus norvegicus [5] = assay: Percentage fall in systolic blood pressure after 3 hours at 6.25 mg/kg given perorally; assay type: functional, Artery; details: route oral; method in brief: as §2
Rattus norvegicus [6] = assay: Percentage fall in systolic blood pressure after 1 hr at 6.25 mg/kg given perorally; assay type: functional, Artery; details: route oral; method in brief: as §2
Rattus norvegicus [7] = assay: (§4) Percentage fall in systolic blood pressure after 4 hours at 50 mg/kg given perorally; assay type: functional, Artery; details: route oral; method in brief: as §2
Rattus norvegicus [8] = assay: (§5) Percentage fall in systolic blood pressure after 3 hours at 50 mg/kg given perorally; assay type: functional, Artery; details: route oral; method in brief: as §2
Rattus norvegicus [9] = assay: Percentage fall in systolic blood pressure after 4 hours at 12.5 mg/kg given perorally; assay type: functional, Artery; details: route oral; method in brief: as §2
[10] = target: T2, Adrenergic receptor alpha-1 (Rattus norvegicus, UniProt P15823+P23944+P43140); assay: Affinity for alpha-1 adrenoceptor of rat cerebral cortex was determined by ligand binding using [3H]prazosin.; assay type: tissue-based; method in brief: as §3
T2 sequence (P15823 whole entry): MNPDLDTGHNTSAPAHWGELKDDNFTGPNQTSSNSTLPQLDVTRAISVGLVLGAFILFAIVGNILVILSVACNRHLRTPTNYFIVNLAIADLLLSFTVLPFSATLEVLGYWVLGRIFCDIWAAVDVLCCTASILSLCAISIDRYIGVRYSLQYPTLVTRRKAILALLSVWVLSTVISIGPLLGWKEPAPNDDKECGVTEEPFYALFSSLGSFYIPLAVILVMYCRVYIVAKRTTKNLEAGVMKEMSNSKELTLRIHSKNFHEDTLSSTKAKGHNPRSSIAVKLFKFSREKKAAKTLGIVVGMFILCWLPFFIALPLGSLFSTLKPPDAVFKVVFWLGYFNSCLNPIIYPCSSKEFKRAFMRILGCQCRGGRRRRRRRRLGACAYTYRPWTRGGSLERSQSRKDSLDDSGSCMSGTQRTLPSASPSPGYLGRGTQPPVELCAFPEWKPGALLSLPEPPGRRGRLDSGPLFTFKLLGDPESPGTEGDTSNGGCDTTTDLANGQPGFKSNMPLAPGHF
T2 sequence (P23944 whole entry): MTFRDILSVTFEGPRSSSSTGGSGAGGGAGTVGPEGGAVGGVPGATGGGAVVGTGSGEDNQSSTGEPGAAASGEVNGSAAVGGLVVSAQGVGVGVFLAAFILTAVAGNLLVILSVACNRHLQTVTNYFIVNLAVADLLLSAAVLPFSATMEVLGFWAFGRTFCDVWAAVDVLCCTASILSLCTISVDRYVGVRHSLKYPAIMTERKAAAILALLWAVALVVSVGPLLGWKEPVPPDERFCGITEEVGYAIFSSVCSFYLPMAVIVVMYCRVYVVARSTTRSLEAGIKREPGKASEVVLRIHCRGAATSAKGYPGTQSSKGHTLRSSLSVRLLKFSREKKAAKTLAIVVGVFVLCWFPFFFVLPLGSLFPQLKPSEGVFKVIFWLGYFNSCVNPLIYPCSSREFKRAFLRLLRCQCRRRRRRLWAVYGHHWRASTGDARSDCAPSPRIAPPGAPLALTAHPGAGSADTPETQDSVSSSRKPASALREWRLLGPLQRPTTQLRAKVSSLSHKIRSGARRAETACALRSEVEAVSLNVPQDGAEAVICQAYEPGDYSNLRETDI
T2 sequence (P43140 whole entry): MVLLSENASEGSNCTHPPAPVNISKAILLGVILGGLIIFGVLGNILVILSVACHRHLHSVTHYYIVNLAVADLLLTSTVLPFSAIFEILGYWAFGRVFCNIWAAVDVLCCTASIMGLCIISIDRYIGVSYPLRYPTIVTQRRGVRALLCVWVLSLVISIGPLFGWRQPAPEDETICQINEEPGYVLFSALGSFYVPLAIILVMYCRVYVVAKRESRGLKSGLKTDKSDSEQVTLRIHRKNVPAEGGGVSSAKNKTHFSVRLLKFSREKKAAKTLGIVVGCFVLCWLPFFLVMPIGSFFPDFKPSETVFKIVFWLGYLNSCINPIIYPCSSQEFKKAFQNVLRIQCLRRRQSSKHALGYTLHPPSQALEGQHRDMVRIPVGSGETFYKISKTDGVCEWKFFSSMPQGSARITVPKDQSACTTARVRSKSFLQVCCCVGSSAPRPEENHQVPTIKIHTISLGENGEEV

Rattus norvegicus [11] = assay: Percentage fall in systolic blood pressure after 1 hr at 12.5 mg/kg given perorally; assay type: functional, Artery; details: route oral; method in brief: as §2
Rattus norvegicus [12] = assay: Percentage fall in systolic blood pressure after 3 hours at 12.5 mg/kg given perorally; assay type: functional, Artery; details: route oral; method in brief: as §2
Rattus norvegicus [13] = assay: Percentage fall in systolic blood pressure after 4 hours at 6.25 mg/kg given perorally; assay type: functional, Artery; details: route oral; method in brief: as §2
Rattus norvegicus [14] = assay: (§6) Percentage fall in systolic blood pressure after 1 hr at 50 mg/kg given perorally; assay type: functional, Artery; details: route oral; method in brief: as §2
Rattus norvegicus [15] = assay: as §6; assay type: functional, organism-based; set-up: dose 50 mg/kg; details: Artery
Method in brief: (§7)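 Male Okamoto-Aoki spontaneously hypertensive rats, trained, in groups of four matched for mean systolic pressure; five treated groups and one vehicle control run concurrently. Oral dosing in water (solution or suspension, 0.1 mL/10 g) on two consecutive mornings. On day 2, rats were restrained at 30.0 ± 1.0 °C and tail-cuff systolic pressure recorded at 1–4 h; percent fall versus control, 1-tail t test, p ≤ 0.05.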

Rattus norvegicus [16] = assay: as §5; assay type: functional, organism-based; set-up: dose 50 mg/kg; details: Artery; method in brief: as §7
Rattus norvegicus [17] = assay: as §4; assay type: functional, organism-based; set-up: dose 50 mg/kg; details: Artery; method in brief: as §7
Rattus norvegicus [18] = assay: as §1; assay type: functional, organism-based; set-up: dose 50 mg/kg; details: Artery; method in brief: as §7

Compound | Decrease in SBP (Rattus norvegicus [1]) | Decrease in SBP (Rattus norvegicus [2]) | -Log Ki [3] | Decrease in SBP (Rattus norvegicus [4]) | Decrease in SBP (Rattus norvegicus [5]) | Decrease in SBP (Rattus norvegicus [6]) | Decrease in SBP (Rattus norvegicus [7]) | Decrease in SBP (Rattus norvegicus [8]) | Decrease in SBP (Rattus norvegicus [9]) | -Log Ki [10] | Decrease in SBP (Rattus norvegicus [11]) | Decrease in SBP (Rattus norvegicus [12]) | Decrease in SBP (Rattus norvegicus [13]) | Decrease in SBP (Rattus norvegicus [14]) | Decrease in SBP (Rattus norvegicus [15]) | Decrease in SBP (Rattus norvegicus [16]) | Decrease in SBP (Rattus norvegicus [17]) | Decrease in SBP (Rattus norvegicus [18])
O=C1COC2(CCN(CCc3c[nH]c4ccccc34)CC2)CN1 | 48% | 30% | 6.2 | 41% | 20% | 28% | 41% | 48% | 26% | 7.41 | 39% | 29% | 19% | 53% | – | – | – | –
O=C1COC2(CCN(CC(O)C3COc4ccccc4O3)CC2)C(c2ccccc2)N1 (stereo not drawn) | – | – | – | – | – | – | – | – | – | – | – | – | – | – | Not significant | Not significant | Not significant | Not significant
